From ChEMBL document CHEMBL1240350, “In vitro activity of CEM-101 against Streptococcus pneumoniae and Streptococcus pyogenes with defined macrolide resistance mechanisms” (Antimicrob Agents Chemother, 2010)
Values after ≈ are worked out from the molar mass of the structure shown.

Legend:
Type in all cases: functional
Streptococcus pneumoniae [1] = assay: Antibacterial activity against Streptococcus pneumoniae harboring erm(B) gene after overnight incubation by agar dilution method
Method in brief: (§1)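 Clinical isolates collected 1998–2008, with macrolide-resistance genes confirmed by PCR. MICs by agar dilution on Mueller-Hinton agar with 5% sheep blood. Inoculum 10^4 CFU/spot, incubated overnight at 35°C in ambient air. S. pneumoniae ATCC 49619 was the quality-control strain in every run.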

Streptococcus pneumoniae [2] = assay: Antibacterial activity against Streptococcus pneumoniae harboring mutation in 23S rRNA after overnight incubation by agar dilution method; method in brief: as §1
Streptococcus pyogenes [3] = assay: Antibacterial activity against Streptococcus pyogenes harboring erm(B) gene after overnight incubation by agar dilution method; method in brief: as §1
Streptococcus pyogenes [4] = assay: Antibacterial activity against macrolide-resistant Streptococcus pyogenes harboring erm(A) gene after overnight incubation by agar dilution method
Method in brief: (§2)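 Agar dilution MICs on Mueller-Hinton agar with 5% sheep blood. Inoculum 10^4 CFU/spot, incubated overnight at 35°C in ambient air. Clinical S. pneumoniae or group A streptococcal isolates; resistance genotypes (erm(B), erm(A), mef(A)/mef(E)) were assigned by PCR. S. pneumoniae ATCC 49619 served as QC strain in each run. Range, MIC50 and MIC90 reported per phenotype group.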

Streptococcus pyogenes [5] = assay: Antibacterial activity against macrolide-susceptible Streptococcus pyogenes after overnight incubation by agar dilution method
Method in brief: (§3)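 Agar dilution on Mueller-Hinton agar supplemented with 5% sheep blood, inoculum 10^4 CFU/spot, read after overnight incubation at 35°C in ambient air. Clinical isolates with defined genotypes; S. pneumoniae ATCC 49619 quality control strain included in each run. MIC50/MIC90 are MICs inhibiting 50% and 90% of isolates.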

Streptococcus pyogenes [6] = assay: Antibacterial activity against Streptococcus pyogenes harboring mutation in L4 ribosomal protein after overnight incubation by agar dilution method; method in brief: as §1
Streptococcus pneumoniae [7] = assay: Antibacterial activity against quinolone-resistant Streptococcus pneumoniae after overnight incubation by agar dilution method
Method in brief: (§4)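 Agar dilution on Mueller-Hinton agar supplemented with 5% sheep blood. Inoculum 10^4 CFU/spot, incubated overnight at 35°C in ambient air. Test strains were clinical pneumococcal isolates. S. pneumoniae ATCC 49619 was included as the quality control strain in each run. MIC range, MIC50 and MIC90 were reported for each susceptibility category.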

Streptococcus pneumoniae [8] = assay: Antibacterial activity against penicillin-susceptible Streptococcus pneumoniae after overnight incubation by agar dilution method; method in brief: as §4
Streptococcus pneumoniae [9] = assay: Antibacterial activity against macrolide-resistant Streptococcus pneumoniae harboring erm(B) gene after overnight incubation by agar dilution method; method in brief: as §2
Streptococcus pneumoniae [10] = assay: Antibacterial activity against macrolide-resistant Streptococcus pneumoniae harboring mef(A) gene after overnight incubation by agar dilution method; method in brief: as §2
Streptococcus pneumoniae [11] = assay: Antibacterial activity against Streptococcus pneumoniae harboring erm(A) gene after overnight incubation by agar dilution method; method in brief: as §1
Streptococcus pyogenes [12] = assay: Antibacterial activity against Streptococcus pyogenes harboring erm(A) gene after overnight incubation by agar dilution method; method in brief: as §1
Streptococcus pyogenes [13] = assay: Antibacterial activity against macrolide-resistant Streptococcus pyogenes harboring erm(B) gene after overnight incubation by agar dilution method; method in brief: as §2
Streptococcus pyogenes [14] = assay: Antibacterial activity against macrolide-resistant Streptococcus pyogenes harboring mef(A) gene after overnight incubation by agar dilution method; method in brief: as §2
Streptococcus pneumoniae [15] = assay: Antibacterial activity against Streptococcus pneumoniae harboring mef(A) gene after overnight incubation by agar dilution method; method in brief: as §1
Streptococcus pneumoniae [16] = assay: Antibacterial activity against quinolone-susceptible Streptococcus pneumoniae after overnight incubation by agar dilution method; method in brief: as §4
Streptococcus pneumoniae [17] = assay: Antibacterial activity against macrolide-susceptible Streptococcus pneumoniae after overnight incubation by agar dilution method; method in brief: as §2
Streptococcus pneumoniae [18] = assay: Antibacterial activity against penicillin-intermediate Streptococcus pneumoniae after overnight incubation by agar dilution method; method in brief: as §3
Streptococcus pyogenes [19] = assay: Antibacterial activity against Streptococcus pyogenes harboring mef(A) gene after overnight incubation by agar dilution method; method in brief: as §1

For `COc1c(N2C[C@@H]3CCCN[C@@H]3C2)c(F)cc2c(=O)c(C(=O)O)cn(C3CC3)c12` [MOXIFLOXACIN], which MIC50 (Streptococcus pneumoniae [1]) is on record?
Its MIC50 is 0.25 µg/mL (≈ 0.623 µM).

And the MIC90 (Streptococcus pneumoniae [1])?
The MIC90 was 0.5 µg/mL (≈ 1.25 µM).

And the MIC (Streptococcus pneumoniae [2])?
The MIC was 0.25 µg/mL (≈ 0.623 µM).

And the MIC50 (Streptococcus pyogenes [3])?
Its MIC50 is 0.25 µg/mL (≈ 0.623 µM).

What about the MIC90 (Streptococcus pyogenes [3]) of the same compound?
Its MIC90 is 0.25 µg/mL (≈ 0.623 µM).

And the MIC50 (Streptococcus pyogenes [4])?
The MIC50 was 0.25 µg/mL (≈ 0.623 µM).

What about the MIC90 (Streptococcus pyogenes [4]) of the same compound?
The MIC90 was 0.25 µg/mL (≈ 0.623 µM).

What about the MIC50 (Streptococcus pyogenes [5]) of the same compound?
Its MIC50 is 0.25 µg/mL (≈ 0.623 µM).

And the MIC90 (Streptococcus pyogenes [5])?
The MIC90 was 0.25 µg/mL (≈ 0.623 µM).

And the MIC (Streptococcus pyogenes [6])?
The MIC was 0.25 µg/mL (≈ 0.623 µM).

What about the MIC50 (Streptococcus pneumoniae [7]) of the same compound?
Its MIC50 is 4 µg/mL (≈ 9.96 µM).

And the MIC90 (Streptococcus pneumoniae [7])?
Its MIC90 is 4 µg/mL (≈ 9.96 µM).

What about the MIC50 (Streptococcus pneumoniae [8]) of the same compound?
Its MIC50 is 0.5 µg/mL (≈ 1.25 µM).

What about the MIC90 (Streptococcus pneumoniae [8]) of the same compound?
Its MIC90 is 4 µg/mL (≈ 9.96 µM).

And the MIC50 (Streptococcus pneumoniae [9])?
Its MIC50 is 0.25 µg/mL (≈ 0.623 µM).

And the MIC90 (Streptococcus pneumoniae [9])?
The MIC90 was 0.5 µg/mL (≈ 1.25 µM).

And the MIC50 (Streptococcus pneumoniae [10])?
The MIC50 was 0.25 µg/mL (≈ 0.623 µM).

And the MIC90 (Streptococcus pneumoniae [10])?
Its MIC90 is 0.5 µg/mL (≈ 1.25 µM).

And the MIC (Streptococcus pneumoniae [11])?
Its MIC is 0.25 µg/mL (≈ 0.623 µM).

And the MIC50 (Streptococcus pyogenes [12])?
The MIC50 was 0.25 µg/mL (≈ 0.623 µM).

And the MIC90 (Streptococcus pyogenes [12])?
Its MIC90 is 0.25 µg/mL (≈ 0.623 µM).

What about the MIC50 (Streptococcus pyogenes [13]) of the same compound?
The MIC50 was 0.25 µg/mL (≈ 0.623 µM).

And the MIC90 (Streptococcus pyogenes [13])?
Its MIC90 is 0.25 µg/mL (≈ 0.623 µM).

For `CC[C@H]1OC(=O)[C@H](C)[C@@H](O[C@H]2C[C@@](C)(OC)[C@@H](O)[C@H](C)O2)[C@H](C)[C@@H](O[C@@H]2O[C@H](C)C[C@H](N(C)C)[C@H]2O)[C@](C)(O)C[C@@H](C)C(=O)[C@H](C)[C@@H](O)[C@]1(C)O` [ERYTHROMYCIN], which MIC (Streptococcus pneumoniae [2]) is on record?
The MIC was 8 µg/mL (≈ 10.9 µM).

What about the MIC50 (Streptococcus pyogenes [14]) of the same compound?
The MIC50 was 16 µg/mL (≈ 21.8 µM).

What about the MIC90 (Streptococcus pyogenes [14]) of the same compound?
Its MIC90 is 32 µg/mL (≈ 43.6 µM).

What about the MIC50 (Streptococcus pyogenes [3]) of the same compound?
The MIC50 was greater than 64 µg/mL.

What about the MIC90 (Streptococcus pyogenes [3]) of the same compound?
Its MIC90 is greater than 64 µg/mL.

And the MIC50 (Streptococcus pneumoniae [15])?
Its MIC50 is 4 µg/mL (≈ 5.45 µM).

What about the MIC90 (Streptococcus pneumoniae [15]) of the same compound?
The MIC90 was 32 µg/mL (≈ 43.6 µM).

And the MIC50 (Streptococcus pneumoniae [16])?
Its MIC50 is greater than 64 µg/mL.

What about the MIC90 (Streptococcus pneumoniae [16]) of the same compound?
Its MIC90 is greater than 64 µg/mL.

And the MIC50 (Streptococcus pneumoniae [17])?
The MIC50 was 0.06 µg/mL (≈ 0.0818 µM).

What about the MIC90 (Streptococcus pneumoniae [17]) of the same compound?
Its MIC90 is 0.125 µg/mL (≈ 0.17 µM).

And the MIC50 (Streptococcus pneumoniae [18])?
The MIC50 was greater than 64 µg/mL.

And the MIC90 (Streptococcus pneumoniae [18])?
Its MIC90 is greater than 64 µg/mL.

And the MIC50 (Streptococcus pyogenes [4])?
Its MIC50 is 4 µg/mL (≈ 5.45 µM).

What about the MIC90 (Streptococcus pyogenes [4]) of the same compound?
Its MIC90 is greater than 64 µg/mL.

What about the MIC50 (Streptococcus pyogenes [5]) of the same compound?
The MIC50 was 0.06 µg/mL (≈ 0.0818 µM).

What about the MIC90 (Streptococcus pyogenes [5]) of the same compound?
The MIC90 was 0.125 µg/mL (≈ 0.17 µM).

What about the MIC (Streptococcus pyogenes [6]) of the same compound?
Its MIC is 2 µg/mL (≈ 2.73 µM).

And the MIC50 (Streptococcus pneumoniae [7])?
The MIC50 was 0.06 µg/mL (≈ 0.0818 µM).

And the MIC50 (Streptococcus pyogenes [19])?
The MIC50 was 16 µg/mL (≈ 21.8 µM).

What about the MIC90 (Streptococcus pyogenes [19]) of the same compound?
Its MIC90 is 32 µg/mL (≈ 43.6 µM).

What about the MIC50 (Streptococcus pneumoniae [8]) of the same compound?
Its MIC50 is 4 µg/mL (≈ 5.45 µM).

What about the MIC90 (Streptococcus pneumoniae [8]) of the same compound?
The MIC90 was greater than 64 µg/mL.

What about the MIC50 (Streptococcus pneumoniae [10]) of the same compound?
Its MIC50 is 4 µg/mL (≈ 5.45 µM).

And the MIC90 (Streptococcus pneumoniae [10])?
Its MIC90 is 32 µg/mL (≈ 43.6 µM).

What about the MIC (Streptococcus pneumoniae [11]) of the same compound?
The MIC was 2 µg/mL (≈ 2.73 µM).

And the MIC50 (Streptococcus pyogenes [12])?
The MIC50 was 4 µg/mL (≈ 5.45 µM).

What about the MIC90 (Streptococcus pyogenes [12]) of the same compound?
Its MIC90 is greater than 64 µg/mL.

And the MIC50 (Streptococcus pyogenes [13])?
Its MIC50 is greater than 64 µg/mL.

And the MIC90 (Streptococcus pyogenes [13])?
Its MIC90 is greater than 64 µg/mL.
